pKi: −log10 of the molar value. Where a SMILES comes first, the peptide text is derived from it. The star is where a group is joined. Argψ(CH2NH)TyrNH2 = N=C(N)NCCC[C@@H](CN[C@@H](Cc1ccc(O)cc1)C(N)=O)N*
Columns and labels:
[1] = target: T1, Neuropeptide Y receptor type 1 (Homo sapiens) (UniProt P25929); assay: Antagonist potency for the inhibition of Forskolin stimulated cAMP synthesis in cells expressing cloned Y1 receptors; type: functional
T1 sequence (whole entry): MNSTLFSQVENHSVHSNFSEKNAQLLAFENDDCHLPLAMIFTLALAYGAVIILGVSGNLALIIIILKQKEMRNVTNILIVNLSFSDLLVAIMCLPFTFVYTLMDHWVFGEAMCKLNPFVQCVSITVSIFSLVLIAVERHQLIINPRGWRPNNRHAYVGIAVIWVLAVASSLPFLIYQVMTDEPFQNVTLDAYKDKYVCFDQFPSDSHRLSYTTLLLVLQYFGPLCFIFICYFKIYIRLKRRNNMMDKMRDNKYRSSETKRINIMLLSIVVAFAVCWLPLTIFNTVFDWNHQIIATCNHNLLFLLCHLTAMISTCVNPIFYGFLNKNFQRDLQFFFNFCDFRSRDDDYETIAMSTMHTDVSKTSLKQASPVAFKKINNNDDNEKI

[2] = Selectivity ratio of Y1/Y2/Y4/Y5; 1/3840/120/2450
[3] = target: T2, Neuropeptide Y receptor type 5 (Homo sapiens, UniProt Q15761); assay: Agonist potency for the inhibition of Forskolin stimulated cAMP synthesis in cells expressing cloned Y5 receptors; no effect means no agonist activity at <20 000 nM; type: functional
T2 sequence (Q15761 whole entry): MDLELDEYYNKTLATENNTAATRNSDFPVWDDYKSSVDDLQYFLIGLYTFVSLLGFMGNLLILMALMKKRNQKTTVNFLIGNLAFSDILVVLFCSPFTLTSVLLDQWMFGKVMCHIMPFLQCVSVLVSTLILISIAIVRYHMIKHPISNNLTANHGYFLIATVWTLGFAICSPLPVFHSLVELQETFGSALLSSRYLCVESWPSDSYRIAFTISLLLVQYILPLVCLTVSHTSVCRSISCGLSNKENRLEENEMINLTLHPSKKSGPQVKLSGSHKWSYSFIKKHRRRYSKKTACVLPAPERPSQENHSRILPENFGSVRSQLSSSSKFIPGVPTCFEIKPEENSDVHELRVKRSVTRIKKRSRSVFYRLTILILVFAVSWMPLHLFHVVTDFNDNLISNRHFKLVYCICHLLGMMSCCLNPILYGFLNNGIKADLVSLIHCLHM

[4] = target: T3, Neuropeptide Y receptor type 4 (Homo sapiens, UniProt P50391); assay: Agonist potency for the inhibition of Forskolin stimulated cAMP synthesis in cells expressing cloned Y4 receptors; no effect means no agonist activity at <20 000 nM; type: functional
In short: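 Inhibition of forskolin-driven cAMP synthesis in cells expressing the Y4 receptor, with PP run as the reference control.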

[5] = target: T4, Neuropeptide Y receptor type 2 (Homo sapiens, UniProt P49146); assay: Agonist potency for the inhibition of Forskolin stimulated cAMP synthesis in cells expressing cloned Y2 receptors; no effect means no agonist activity at <20 000 nM; type: functional
T4 sequence (P49146 whole entry): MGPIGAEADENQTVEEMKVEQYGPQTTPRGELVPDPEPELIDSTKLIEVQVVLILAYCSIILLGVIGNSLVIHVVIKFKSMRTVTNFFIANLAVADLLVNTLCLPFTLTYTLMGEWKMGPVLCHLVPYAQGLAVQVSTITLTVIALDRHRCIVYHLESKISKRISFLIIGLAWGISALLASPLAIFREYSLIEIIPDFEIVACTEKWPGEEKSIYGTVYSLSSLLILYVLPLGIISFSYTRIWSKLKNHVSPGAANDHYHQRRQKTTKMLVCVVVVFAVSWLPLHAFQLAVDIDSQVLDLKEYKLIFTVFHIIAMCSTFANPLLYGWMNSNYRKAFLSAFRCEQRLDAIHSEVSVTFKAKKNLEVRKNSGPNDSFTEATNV

[6] = target: T4, Neuropeptide Y receptor type 2; assay: Affinity for cloned Y2 receptor using [125I]PYY as radioligand
[7] = target: T2, Neuropeptide Y receptor type 5; assay: Affinity for cloned Y5 receptor using [125I]PYY as radioligand
[8] = target: T5, Neuropeptide Y receptor type 1 (Homo sapiens, UniProt P25929); assay: Affinity for cloned Y1 receptor using [125I]PYY as radioligand
T5 sequence (P25929 whole entry): T1 sequence (whole entry)

[9] = target: T3, Neuropeptide Y receptor type 4; assay: (§1) Affinity for cloned Y4 receptor using [125I]PP as radioligand
[10] = target: T3, Neuropeptide Y receptor type 4; assay: as §1; remark: listed apart in the source
In short: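 Displacement binding with 125I-PP as tracer in cells expressing the Y4 receptor; PP served as the reference control.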

[11] = target: T1, Neuropeptide Y receptor type 1 (Homo sapiens); assay: Selectivity ratio of Y1/Y2/Y4/Y5; 1/2/1/200

T3 sequence (P50391 whole entry): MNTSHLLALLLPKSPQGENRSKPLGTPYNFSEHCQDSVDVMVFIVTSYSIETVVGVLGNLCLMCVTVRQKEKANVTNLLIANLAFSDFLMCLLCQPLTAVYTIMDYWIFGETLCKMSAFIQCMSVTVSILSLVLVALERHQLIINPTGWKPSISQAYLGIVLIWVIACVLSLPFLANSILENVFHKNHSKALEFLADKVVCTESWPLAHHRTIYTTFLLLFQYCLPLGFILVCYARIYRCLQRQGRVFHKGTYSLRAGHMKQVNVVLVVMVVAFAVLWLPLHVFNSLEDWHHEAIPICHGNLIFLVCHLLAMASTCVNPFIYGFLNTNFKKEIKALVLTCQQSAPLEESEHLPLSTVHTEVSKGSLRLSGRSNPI

Row | Kb [1] | pKi [6] | pKi [7] | pKi [8] | pKi [10] | Compound | other results
1 | 0.19 nM | – | – | – | – | CC[C@H](C)[C@H](N)C(=O)N[C@H]1CCC(=O)NC[C@@H](C(=O)N[C@@H](Cc2ccc(O)cc2)C(=O)N[C@@H](CCCN=C(N)N)C(=O)N[C@@H](CC(C)C)C(=O)N[C@@H](CCCN=C(N)N)C(=O)N[C@@H](Cc2ccc(O)cc2)C(=O)OC)NC(=O)[C@@H]2CCCN2C(=O)[C@H](NC(=O)[C@@H](N)[C@@H](C)CC)CCC(=O)NC[C@H](C(=O)N[C@@H](Cc2ccc(O)cc2)C(=O)N[C@@H](CCCN=C(N)N)C(=O)N[C@@H](CC(C)C)C(=O)N[C@@H](CCCN=C(N)N)C(=O)N[C@@H](Cc2ccc(O)cc2)C(=O)OC)NC(=O)[C@@H]2CCCN2C1=O | Selectivity [2]: Y1/Y4/Y5/Y2
2 | – | – | – | – | – | CC[C@H](C)[C@H](N)C(=O)N[C@@H](CC(N)=O)C(=O)N1CCC[C@H]1C(=O)N[C@@H](CSSC[C@H](NC(=O)[C@@H]1CCCN1C(=O)[C@H](CC(N)=O)NC(=O)[C@@H](N)[C@@H](C)CC)C(=O)N[C@@H](Cc1ccc(O)cc1)C(=O)N[C@@H](CCCN=C(N)N)C(=O)N[C@@H](CC(C)C)C(=O)N[C@@H](CCCN=C(N)N)CN[C@@H](Cc1ccc(O)cc1)C(N)=O)C(=O)N[C@@H](Cc1ccc(O)cc1)C(=O)N[C@@H](CCCN=C(N)N)C(=O)N[C@@H](CC(C)C)C(=O)N[C@@H](CCCN=C(N)N)CN[C@@H](Cc1ccc(O)cc1)C(N)=O | EC50 [3]: Not Active; EC50 [4]: Not Active; EC50 [5]: Not Active
3 | – | 5.78 | 5.29 | 7.46 | – | CC[C@H](C)[C@H](N)C(=O)N[C@@H](CC(N)=O)C(=O)N1CCC[C@H]1C(=O)N[C@H](C(=O)N[C@@H](Cc1ccc(O)cc1)C(=O)N[C@@H](CCCNC(=N)N)C(=O)N[C@@H](CC(C)C)C(=O)N[C@@H](CCCNC(=N)N)CN[C@@H](Cc1ccc(O)cc1)C(N)=O)[C@@H](C)CC (H-INPIYRL-{Argψ(CH2NH)TyrNH2}) | pKi [9]: 5.43
4 | 0.58 nM | – | – | – | – | CC[C@H](C)[C@H](N)C(=O)N[C@H]1CCC(=O)NC[C@@H](C(=O)N[C@@H](Cc2ccc(O)cc2)C(=O)N[C@@H](CCCN=C(N)N)C(=O)N[C@@H](CC(C)C)C(=O)N[C@@H](CCCN=C(N)N)CN[C@@H](Cc2ccc(O)cc2)C(N)=O)NC(=O)[C@@H]2CCCN2C(=O)[C@H](NC(=O)[C@@H](N)[C@@H](C)CC)CCC(=O)NC[C@H](C(=O)N[C@@H](Cc2ccc(O)cc2)C(=O)N[C@@H](CCCN=C(N)N)C(=O)N[C@@H](CC(C)C)C(=O)N[C@@H](CCCN=C(N)N)CN[C@@H](Cc2ccc(O)cc2)C(N)=O)NC(=O)[C@@H]2CCCN2C1=O | –
5 | – | 5.85 | 5.15 | 7.59 | – | CC[C@H](C)[C@H](N)C(=O)N[C@@H](CC(N)=O)C(=O)N1CCC[C@H]1C(=O)N[C@H](C(=O)N[C@@H](Cc1ccc(O)cc1)C(=O)N[C@@H](CCCNC(=N)N)C(=O)N[C@@H](CC(C)C)C(=O)N[C@@H](CCCNC(=N)N)C(=O)N[C@@H](Cc1ccc(O)cc1)C(=O)OC)[C@@H](C)CC (H-INPIYRLRY-OMe) | pKi [9]: 5.62
6 | – | 5.98 | 6.18 | 9.57 | 7.48 | CC[C@H](C)[C@H](N)C(=O)N[C@H]1CCC(=O)NC[C@@H](C(=O)N[C@@H](Cc2ccc(O)cc2)C(=O)N[C@@H](CCCN=C(N)N)C(=O)N[C@@H](CC(C)C)C(=O)N[C@@H](CCCN=C(N)N)C(=O)N[C@@H](Cc2ccc(O)cc2)C(=O)OC)NC(=O)[C@@H]2CCCN2C(=O)[C@@H](NC(=O)[C@@H](N)[C@@H](C)CC)CCC(=O)NC[C@@H](C(=O)N[C@@H](Cc2ccc(O)cc2)C(=O)N[C@@H](CCCN=C(N)N)C(=O)N[C@@H](CC(C)C)C(=O)N[C@@H](CCCN=C(N)N)C(=O)N[C@@H](Cc2ccc(O)cc2)C(=O)OC)NC(=O)[C@@H]2CCCN2C1=O | EC50 [3]: Not Active; EC50 [4]: Not Active; EC50 [5]: Not Active
7 | – | 6.20 | 5.10 | 9.34 | 7.18 | CC[C@H](C)[C@H](N)C(=O)N[C@H]1CCC(=O)NC[C@@H](C(=O)N[C@@H](Cc2ccc(O)cc2)C(=O)N[C@@H](CCCNC(=N)N)C(=O)N[C@@H](CC(C)C)C(=O)N[C@@H](CCCNC(=N)N)CN[C@@H](Cc2ccc(O)cc2)C(N)=O)NC(=O)[C@@H]2CCCN2C(=O)[C@@H](NC(=O)[C@@H](N)[C@@H](C)CC)CCC(=O)NC[C@@H](C(=O)N[C@@H](Cc2ccc(O)cc2)C(=O)N[C@@H](CCCNC(=N)N)C(=O)N[C@@H](CC(C)C)C(=O)N[C@@H](CCCNC(=N)N)CN[C@@H](Cc2ccc(O)cc2)C(N)=O)NC(=O)[C@@H]2CCCN2C1=O | –
8 | – | 7.95 | < 6.00 | 8.30 | – | H-INPIYRLRY-NH2 | Selectivity [11]: Y1/Y4/Y2/Y5; pKi [9]: 8.24
9 | 0.79 nM | – | – | – | – | CC[C@H](C)[C@H](N)C(=O)N[C@@H](CC(N)=O)C(=O)N1CCC[C@H]1C(=O)N[C@@H](CSSC[C@@H](NC(=O)[C@@H]1CCCN1C(=O)[C@H](CC(N)=O)NC(=O)[C@@H](N)[C@@H](C)CC)C(=O)N[C@@H](Cc1ccc(O)cc1)C(=O)N[C@@H](CCCN=C(N)N)C(=O)N[C@@H](CC(C)C)C(=O)N[C@@H](CCCN=C(N)N)CN[C@@H](Cc1ccc(O)cc1)C(N)=O)C(=O)N[C@@H](Cc1ccc(O)cc1)C(=O)N[C@@H](CCCN=C(N)N)C(=O)N[C@@H](CC(C)C)C(=O)N[C@@H](CCCN=C(N)N)CN[C@@H](Cc1ccc(O)cc1)C(N)=O | –
10 | – | 5.95 | 6.33 | 8.32 | 7.00 | CC[C@H](C)[C@H](N)C(=O)N[C@@H](CC(N)=O)C(=O)N1CCC[C@H]1C(=O)N[C@@H](CSSC[C@H](NC(=O)[C@@H]1CCCN1C(=O)[C@H](CC(N)=O)NC(=O)[C@@H](N)[C@@H](C)CC)C(=O)N[C@@H](Cc1ccc(O)cc1)C(=O)N[C@@H](CCCN=C(N)N)C(=O)N[C@@H](CC(C)C)C(=O)N[C@@H](CCCN=C(N)N)C(=O)N[C@@H](Cc1ccc(O)cc1)C(=O)OC)C(=O)N[C@@H](Cc1ccc(O)cc1)C(=O)N[C@@H](CCCN=C(N)N)C(=O)N[C@@H](CC(C)C)C(=O)N[C@@H](CCCN=C(N)N)C(=O)N[C@@H](Cc1ccc(O)cc1)C(=O)OC | EC50 [3]: Not Active; EC50 [4]: Not Active; EC50 [5]: Not Active
11 | 2.3 nM | – | – | – | – | CC[C@H](C)[C@H](N)C(=O)N[C@@H](CC(N)=O)C(=O)N1CCC[C@H]1C(=O)N[C@@H](CSSC[C@@H](NC(=O)[C@@H]1CCCN1C(=O)[C@H](CC(N)=O)NC(=O)[C@@H](N)[C@@H](C)CC)C(=O)N[C@@H](Cc1ccc(O)cc1)C(=O)N[C@@H](CCCN=C(N)N)C(=O)N[C@@H](CC(C)C)C(=O)N[C@@H](CCCN=C(N)N)C(=O)N[C@@H](Cc1ccc(O)cc1)C(=O)OC)C(=O)N[C@@H](Cc1ccc(O)cc1)C(=O)N[C@@H](CCCN=C(N)N)C(=O)N[C@@H](CC(C)C)C(=O)N[C@@H](CCCN=C(N)N)C(=O)N[C@@H](Cc1ccc(O)cc1)C(=O)OC | –
12 | – | 6.09 | 5.63 | 8.64 | 7.19 | CC[C@H](C)[C@H](N)C(=O)N[C@@H](CC(N)=O)C(=O)N1CCC[C@H]1C(=O)N[C@@H](CSSC[C@H](NC(=O)[C@@H]1CCCN1C(=O)[C@H](CC(N)=O)NC(=O)[C@@H](N)[C@@H](C)CC)C(=O)N[C@@H](Cc1ccc(O)cc1)C(=O)N[C@@H](CCCNC(=N)N)C(=O)N[C@@H](CC(C)C)C(=O)N[C@@H](CCCNC(=N)N)CN[C@@H](Cc1ccc(O)cc1)C(N)=O)C(=O)N[C@@H](Cc1ccc(O)cc1)C(=O)N[C@@H](CCCNC(=N)N)C(=O)N[C@@H](CC(C)C)C(=O)N[C@@H](CCCNC(=N)N)CN[C@@H](Cc1ccc(O)cc1)C(N)=O | –
